The sample as a whole holds a higher share of hits than the screen did.
HEK293 NFkB inh: inhibitors of PMA/ionomycin-induced NF-kB reporter, primary screen, antigen receptor NF-kB inhibitor project, cell-based, HEK-293 luciferase reporter, luminescence. HEK-293 NF-kB luciferase reporter. inhibition, % at 3 µM. hit rate 0.21% among 62,000. AID 465, 2006;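 active = inhibition above the mean of all tested compounds plus 3 SD, cut at about 40% in these data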;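 note: 0% = stimulated DMSO wells and 100% = 10 µM reference inhibitor 5653914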
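System – HEK-293 cells with stable firefly luciferase reporter driven by four HIV NF-kB elements · Doses – one dose, 3 µM · Schedule – 1 h compound pre-incubation, 16 h PMA/ionomycin at 37 °C · Technique – luminescence from luciferase substrate reagent · Measure – percent inhibition normalized per plate to DMSO and reference-inhibitor controls · Replicates – tested once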
DAT uptake mod: changed hDAT dopamine uptake under cocaine IC80, either direction, primary screen, cocaine antagonist project, cell-based, LLC-PK1 hDAT, [14C]-dopamine uptake, MLSMR; Sodium-dependent dopamine transporter (Homo sapiens), Q01959; LLC-PK1 hDAT cells, [14C]-dopamine uptake with cocaine IC80; actives deviate in either direction; B-score at 10 µM; hit rate 1.3% among 110,000; AID 449768, 2010;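 active = Z score or B-score, a plate-position-corrected score, falls beyond the plate's 99.7% confidence bounds, in either direction; inactive = both scores lie inside the 99.7% bounds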;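 note: scored against the spread of the other compound wells on the same plate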
Ec RNAP inh: E. coli RNAP inhibitors, biochemical | E. coli RNA polymerase, fluorescence transcription assay | DNA-directed RNA polymerase subunit beta (Escherichia coli (strain K12)), P0A8V2 | inhibition, %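 (tested at 10 µM)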 | hit rate 0.2% among 62,000 | AID 559, 2006; in the data active = inhibition above about 20%;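 note: 0% = enzyme without compound and 100% = no enzyme blank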
AP complement: alternative complement pathway inhibitors, primary screen, biochemical, ELISA, human serum, orthogonally pooled compounds; LPS-coated ELISA, C3 deposition; tested in compound mixtures; inhibition, % at 5 µM; hit rate 0.08% among 62,000; AID 1235, 2008;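 active = inhibition above 30% in each of the two pooled mixtures holding the compound, so the lower value exceeds 30%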;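 note: 0% = serum in Mg-EGTA without compound and 100% = EDTA serum blank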
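Assay system: human serum alternative complement pathway, C3 deposition on LPS-coated wells; Dosing: 5 µM per compound in ten-compound mixtures; Detection: Anti-C3 ELISA, OD 450 nm; Buffer or medium: Mg2+-EGTA GVB++ buffer containing human serum at 1:15 dilution; Timing: 1 h at 37 °C; Replication: two different pools per compound.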
D1 allo mod: D1 CRE-luciferase signal change, two-sided – cell-based, HEK293 D1, dopamine EC30, D1 allosteric modulator project, primary screen; hit rate 5.9% among 58,000; D(1A) dopamine receptor (Homo sapiens), P21728; dopamine EC30 potentiation; actives deviate in either direction; AID 641, 2007; B-score at 10 µM;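 active = luminescence count or its row- and column-corrected plate score outside the 99.7% band of the plate's sample wells, on either side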
D1 mod confirm: D1 receptor positive allosteric modulators, retest, confirmation, cell-based, HEK293 D1, CRE-luciferase, duplicate. hit rate 88% among 2,200. dopamine EC30 potentiation; stronger effect = higher value. luminescence at 10 µM. shares compounds with D1 allo mod. AID 642, 2007;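 active = luminescence in either of two replicates above the same-plate mean plus 3 SD of the low-dose dopamine control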
D1 ag no DA: D1 receptor agonism without dopamine, confirmation, mechanism study for D1 allosteric modulator project, cell-based, HEK293 D1, CRE-luciferase, secondary assay 1 | hit rate 0.8% among 1,900 | luminescence, no dopamine; stronger effect = higher value | luminescence at 10 µM | shares compounds with D1 allo mod; in the data active = luminescence above about 3900
Isoprot counter: isoproterenol response counter-screen activity for D1 modulators. shares compounds with D1 allo mod. HEK293 D1 CRE-luciferase, isoproterenol EC30 counter-screen. calls only at 10 µM. hit rate 63% among 2,200;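 active = luminescence in either replicate above plate mean of wells with a partly effective reference agonist dose plus 3 SD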;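 note: isoproterenol raises cAMP through native beta-adrenoceptor Gs so signal bypasses D1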
Numbers without * were called inactive; i = inactive; / = no result shown; + = active, no number.

SMILES	HEK293 NFkB inh	DAT uptake mod	Ec RNAP inh	AP complement	D1 allo mod	D1 mod confirm	D1 ag no DA	Isoprot counter
COc1ccccc1C1NC(=O)CS1 (stereo unspecified)	17.9	-0.273	5.0	9.8	-1.07	/	/	/
CCOC(=O)CN1C(=O)C(O)(CC(=O)c2cccc(OC)c2)c2ccccc21 (stereo unspecified)	10.1	0.299	5.6	-3.1	-0.489	/	/	/
COc1ccc(OC)c(C(=O)COC(=O)C2CC3CCCC(C2)C3=O)c1 (stereo unspecified)	6.1	0.102	5.5	-7.6	2.21*	9744*	1720	i
CCOC(=O)/C=C1\NC(C)(C)Cc2cc(OC)c(OC)cc21	/	0.738	/	/	/	/	/	/
CCCSc1nc2c(cnn2-c2ccccc2)c(=O)[nH]1	9.6	-0.0142	4.3	4.0	10.8*	17784*	1636	+
C=CCn1c(SCc2ccccc2)nnc1-c1cccnc1	0.5	0.2	4.2	17.4	0.338	/	/	/
COc1ccc(CCNC(=O)COC(=O)c2ccco2)cc1OC	5.6	-0.747	5.9	-21.0	0.985	/	/	/
CC(C)CN1CN(S(=O)(=O)c2cccs2)c2nc3ccccc3nc21	6.7	0.604	6.4	-9.9	11.4*	18664*	1708	+
COc1cccc(C(=O)OCc2ccccc2C#N)c1O	14.0	-0.325	2.9	-8.1	0.506	/	/	/
Brc1ccccc1C1=Nn2c(nnc2-c2ccccc2)SC1	10.1	0.183	-1.8	1.1	11.6*	13500*	1464	+
CCOC(=O)C1=C(CS(=O)(=O)c2ccc(F)c(C)c2)NC(=O)NC1c1ccc(O)c(O)c1 (stereo unspecified)	3.5	-0.225	10.1	-6.9	0.45	/	/	/
CCN1C(=O)c2cccc3c(S(=O)(=O)Nc4ncccc4C)ccc1c23	20.3	1.82	-11.4	22.3	7.89*	9156*	1492	+
COC(=O)c1ccccc1NC(=O)c1ccc2c(c1)OCCO2	6.3	0.778	3.3	18.9	3.9*	11420*	1512	i
CCSc1nnc(-c2cccc(S(=O)(=O)N(C)C)c2)n1-c1cc(OC)ccc1OC	13.7	0.137	-1.7	35.3	0.604	/	/	/
CCC(C)Sc1nc2c([nH]c3ccccc32)c(=O)n1C (stereo unspecified)	7.4	-0.534	-8.1	14.3	5.51*	14100*	1792	i
COC(=O)C1=C(C(=O)OC)[N+]2=C3N(C(=O)NC2(C)C)[C@H](CO)C[C@@]32c3ccccc3N(Cc3ccccc3)[C@@H]12	/	1.03	/	/	/	/	/	/
Nc1nc2n(n1)C(c1cccc(Br)c1)CC(c1ccccc1)N2 (stereo unspecified)	22.6	1.12	4.8	16.7	36.7*	18056*	1512	+
Cc1ccc(S(=O)(=O)N2CCOCC2)cc1C(=O)Nc1ccccn1	-0.1	0.215	5.2	5.7	-0.0919	/	/	/
CC(=O)NC(CC(C)C)C(=O)NC(CO)C(=O)NC(CCC(=O)O)C(=O)NC(C)C(=O)NC(CC(C)C)C(N)=O (stereo unspecified)	/	-0.356	/	/	/	/	/	/
O=C1OCc2cc(NC(=O)C3CCCO3)ccc21 (stereo unspecified)	22.2	-1.45	0.1	7.1	-0.663	/	/	/
CC(C)Sc1oc(-c2ccco2)nc1S(=O)(=O)c1ccc(F)cc1	13.5	0.704	10.2	-0.7	3.35	/	/	/
c1ccc(N(c2ccccc2)c2nc(-n3ccnc3)nc(-n3ccnc3)n2)cc1	25.3	1.22	4.7	4.1	5.7*	18076*	1612	+
CCSc1nc2c(c(=O)n1CC)SC(C)C2 (stereo unspecified)	6.7	0.0843	12.4	6.2	5.46*	12712*	1732	i
CCc1nc(N2CCOCC2)c(C#N)c2c1COC(C)(C)C2	20.2	0.674	2.8	0.5	5.58*	15288*	/	+
COc1ccc2c(Cl)c(C(N)=O)sc2c1	3.9	-0.624	3.8	16.2	7.26*	15304*	1792	+
CC(C)Nc1nc(NC(C)C)nc(N(C)N)n1	/	1.19	/	/	/	/	/	/

Screening results as filed in PubChem BioAssay.
